Reference: ChEMBL document CHEMBL4041464, “New potent biaryl sulfate-based hepatitis C virus inhibitors” (Eur J Med Chem, 2017)

Tests used:
[1] = Inhibition of HCV genotype 1b NK5.1 NS5A in infected human Huh 7.5.1 cells assessed as reduction in viral RNA replication incubated for 3 days by luciferase reporter gene assay; parameters: species or system Hepatitis C virus subtype 1b; conditions: Hepatitis C virus, NK5.1, Huh-7.5.1, 72 h
In short: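 Genotype 1b replicon cells (Huh 7.5.1 carrying NK5.1-Gluc) were cultured 16 h, then given serially diluted compounds for 3 days. Culture media were collected and luciferase activity measured and normalised to mock-treated cells to derive EC50. Cells were maintained in DMEM with 10% heat-inactivated FBS and antibiotics at 37°C, 6.0% CO₂.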

Huh7.5.1 = experiment: Cytotoxicity against human Huh7.5.1 cells at 20 uM; type: cell-based
[2] = Cmax in rat at 10 mg/kg, po; type: ADME, organism-based; parameters: dose 10 mg/kg, route oral; conditions: in vivo
Salmonella typhimurium [3] = experiment: Mutagenicity in Salmonella typhimurium TA98 assessed as revertant colonies/plate in absence of liver S9 fraction at 1000 ug/plate by Ames test (reference value: 21 +/- 1); type: toxicity; conditions: salmonella enterica subsp. enterica serovar typhimurium
[4] = Metabolic stability in human plasma assessed as compound remaining at 100 uM after 4 hrs incubation by LC-MS/MS analysis; type: ADME, cell-free; conditions: read-out: Stability
In short: (§1)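 Test compound (100 µM stock) was added to plasma pre-warmed 5 min at 37°C, mixed by vortex and incubated at 37°C. Samples were taken at 0, 15, 30, 60 and […] and quenched with 2 volumes acetonitrile. After centrifugation at 10,000 rpm for 10 min, the supernatant was analysed by LC-MS/MS. Results are given as % remaining after 4 h; mean ± SD. Enalapril and procaine served as controls.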

Rattus norvegicus = experiment: Half life in rat at 1 mg/kg, iv; type: ADME, organism-based; conditions: in vivo
Salmonella typhimurium [5] = experiment: Mutagenicity in Salmonella typhimurium TA100 assessed as revertant colonies/plate in absence of liver S9 fraction at 1000 ug/plate by Ames test (reference value: 125 +/- 9); type: toxicity; conditions: salmonella enterica subsp. enterica serovar typhimurium
[6] = system: Hepatitis C virus subtype 1b; experiment: Inhibition of HCV genotype 1b NK5.1 NS5A in infected human Huh 7.5.1 cells assessed as reduction in viral RNA replication by measuring combination index in presence of NS5B inhibitor sofosbuvir at ED50 incubated for 3 days by luciferase reporter gene assay
In short: (§2)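 Huh 7.5.1 cells carrying the bicistronic genotype 1b replicon NK5.1-Gluc (secreted Gaussia luciferase) plated at 5 x 10⁴ cells/well. After 16 h they were exposed to inhibitor alone or mixed with sofosbuvir at a constant ratio, serially diluted, for 3 days. Luciferase was read and normalised to mock-treated cells. Combination index at ED50/75/90/95 was obtained by the Chou method.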

Salmonella typhimurium [7] = experiment: Mutagenicity in Salmonella typhimurium TA98 assessed as revertant colonies/plate in presence of liver S9 fraction at 1000 ug/plate by Ames test (reference value: 25 +/- 3); type: toxicity; conditions: salmonella enterica subsp. enterica serovar typhimurium
[8] = Oral bioavailability in rat at 10 mg/kg; type: ADME, organism-based; conditions: in vivo
[9] = Half life in rat at 10 mg/kg, po; type: ADME, organism-based; conditions: in vivo
[10] = system: Hepatitis C virus subtype 1b; experiment: Inhibition of HCV genotype 1b NK5.1 NS5A in infected human Huh 7.5.1 cells assessed as reduction in viral RNA replication by measuring combination index in presence of NS5B inhibitor sofosbuvir at ED90 incubated for 3 days by luciferase reporter gene assay; in short: as §2
[11] = Cmax in rat at 1 mg/kg, iv; type: ADME, organism-based; parameters: dose 1 mg/kg, route intravenous; conditions: in vivo
[12] = system: Hepatitis C virus subtype 1b; experiment: Inhibition of HCV genotype 1b NK5.1 NS5A in infected human Huh 7.5.1 cells assessed as reduction in viral RNA replication by measuring combination index in presence of NS5B inhibitor sofosbuvir at ED95 incubated for 3 days by luciferase reporter gene assay; in short: as §2
Salmonella typhimurium [13] = experiment: Mutagenicity in Salmonella typhimurium TA100 assessed as revertant colonies/plate in presence of liver S9 fraction at 1000 ug/plate by Ames test (reference value: 129 +/- 3); type: toxicity; conditions: salmonella enterica subsp. enterica serovar typhimurium
[14] = system: Hepatitis C virus subtype 1b; experiment: Inhibition of HCV genotype 1b NK5.1 NS5A in infected human Huh 7.5.1 cells assessed as reduction in viral RNA replication by measuring combination index in presence of NS5B inhibitor sofosbuvir at ED75 incubated for 3 days by luciferase reporter gene assay; in short: as §2
[15] = Inhibition of HCV genotype 2a JFH5a replicon NS5A in infected human Huh 7.5.1 cells assessed as reduction in viral RNA replication incubated for 3 days by luciferase reporter gene assay; parameters: species or system Hepatitis C virus subtype 2a; conditions: Hepatitis C virus, Huh-7.5.1, 72 h
In short: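 Huh 7.5.1 cells were infected with JFH5a-Rluc-ad34 (a JFH1 genotype 2a derivative with adaptive E2/p7 mutations, Renilla luciferase reporter) cell-culture virus for 3 h. They were then cultured in serially diluted compounds for 3 days. Cells were harvested and Renilla luciferase activity measured, normalised to mock-treated cells, to give EC50.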

hERG (KCNH2) = hERG (KCNH2) (Homo sapiens, UniProt Q12809); experiment: Inhibition of human ERG at 10 uM by fluorescence polarization assay
[16] = Metabolic stability in rat plasma assessed as compound remaining at 100 uM after 4 hrs incubation by LC-MS/MS analysis; type: ADME, cell-free; conditions: read-out: Stability; in short: as §1
Salmonella typhimurium [17] = experiment: Mutagenicity in Salmonella typhimurium TA98 assessed as revertant colonies/plate in presence of liver S9 fraction at 5000 ug/plate by Ames test (reference value: 1); type: toxicity; conditions: salmonella enterica subsp. enterica serovar typhimurium
Salmonella typhimurium [18] = experiment: Mutagenicity in Salmonella typhimurium TA100 assessed as revertant colonies/plate in presence of liver S9 fraction at 5000 ug/plate by Ames test (reference value: 5 +/- 2 ); type: toxicity; conditions: salmonella enterica subsp. enterica serovar typhimurium
Salmonella typhimurium [19] = experiment: Mutagenicity in Salmonella typhimurium TA100 assessed as revertant colonies/plate in absence of liver S9 fraction at 5000 ug/plate by Ames test (reference value: 7 +/- 2 ); type: toxicity; conditions: salmonella enterica subsp. enterica serovar typhimurium
Salmonella typhimurium [20] = experiment: Mutagenicity in Salmonella typhimurium TA98 assessed as revertant colonies/plate in absence of liver S9 fraction at 5000 ug/plate by Ames test (reference value: 1); type: toxicity; conditions: salmonella enterica subsp. enterica serovar typhimurium
Salmonella typhimurium [21] = experiment: Mutagenicity in Salmonella typhimurium TA98 assessed as revertant colonies/plate in absence of liver S9 fraction at 1 ug/plate by Ames test (reference value: 21 +/- 1); type: toxicity; conditions: salmonella enterica subsp. enterica serovar typhimurium

Sequence of hERG (KCNH2) (Q12809 whole entry): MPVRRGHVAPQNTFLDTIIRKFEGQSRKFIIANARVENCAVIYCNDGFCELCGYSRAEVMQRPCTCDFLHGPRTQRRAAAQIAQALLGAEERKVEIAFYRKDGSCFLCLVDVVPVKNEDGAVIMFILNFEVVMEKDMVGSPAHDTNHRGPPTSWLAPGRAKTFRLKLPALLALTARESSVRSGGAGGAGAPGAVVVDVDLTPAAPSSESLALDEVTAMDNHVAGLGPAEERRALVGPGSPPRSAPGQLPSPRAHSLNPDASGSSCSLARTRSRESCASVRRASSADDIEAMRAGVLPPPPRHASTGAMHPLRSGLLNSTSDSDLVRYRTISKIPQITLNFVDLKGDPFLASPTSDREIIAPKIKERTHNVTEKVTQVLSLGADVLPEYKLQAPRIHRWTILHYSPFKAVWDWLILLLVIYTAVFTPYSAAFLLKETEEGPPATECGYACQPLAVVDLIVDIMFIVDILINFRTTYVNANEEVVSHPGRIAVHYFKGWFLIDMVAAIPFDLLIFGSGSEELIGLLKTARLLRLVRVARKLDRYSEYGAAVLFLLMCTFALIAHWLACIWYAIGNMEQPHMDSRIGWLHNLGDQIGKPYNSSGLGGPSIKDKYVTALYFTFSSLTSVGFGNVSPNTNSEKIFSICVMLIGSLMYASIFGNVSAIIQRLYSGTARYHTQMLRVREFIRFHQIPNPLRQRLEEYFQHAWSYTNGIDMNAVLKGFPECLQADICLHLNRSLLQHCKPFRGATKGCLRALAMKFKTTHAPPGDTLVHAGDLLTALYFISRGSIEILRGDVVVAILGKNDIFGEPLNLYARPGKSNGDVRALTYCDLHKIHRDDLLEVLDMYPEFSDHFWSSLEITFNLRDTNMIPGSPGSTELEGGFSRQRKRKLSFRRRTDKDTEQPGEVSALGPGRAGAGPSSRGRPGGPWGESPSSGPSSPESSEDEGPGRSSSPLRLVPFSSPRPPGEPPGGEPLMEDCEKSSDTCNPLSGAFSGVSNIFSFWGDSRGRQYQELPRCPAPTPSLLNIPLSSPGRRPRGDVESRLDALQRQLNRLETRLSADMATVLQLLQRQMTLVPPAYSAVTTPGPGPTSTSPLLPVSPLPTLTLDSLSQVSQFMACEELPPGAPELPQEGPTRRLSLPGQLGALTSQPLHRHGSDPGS

COC(=O)N[C@@H](C(=O)N1CCC[C@H]1C(=O)Nc1cccc(OS(=O)(=O)Oc2cccc(NC(=O)[C@@H]3CCCN3C(=O)[C@H](NC(=O)OC)c3ccccc3)c2C)c1C)c1ccccc1
EC50 [1]: 22.9 nM | Activity (Huh7.5.1): > 30 µM

COC(=O)N[C@H](C(=O)N1CCC[C@H]1c1ncc(-c2cccc(OS(=O)(=O)Oc3cccc(-c4cnc([C@@H]5CCCN5C(=O)[C@@H](NC(=O)OC)C(C)C)[nH]4)c3)c2)[nH]1)C(C)C
Cmax [2]: 0.017 µg/mL | Activity (Salmonella typhimurium [3]): 28 | remaining at 4 h, 100 µM [4]: 92.6% | t1/2 (Rattus norvegicus): 0.92 h | Activity (Salmonella typhimurium [5]): 125 | CI [6]: 0.98 | Activity (Salmonella typhimurium [7]): 29 | bioavailability [8]: 0.74% | half-life [9]: 2.25 h | EC50 [1]: 0.0323 nM | Activity (Huh7.5.1): > 30 µM | CI [10]: 1.16 | Cmax [11]: 1.68 µg/mL | CI [12]: 1.25 | Activity (Salmonella typhimurium [13]): 110 | CI [14]: 1.06 | EC50 [15]: 0.882 nM | inhibition at 10 µM (hERG (KCNH2)): 18.7% | remaining at 4 h, 100 µM [16]: 87.2%

COC(=O)N[C@@H](C(=O)N1CCC[C@H]1C(=O)Nc1ccc(S(=O)(=O)c2ccc(NC(=O)[C@@H]3CCCN3C(=O)[C@H](NC(=O)OC)c3ccccc3)cc2)cc1)c1ccccc1
EC50 [1]: 36.1 nM | Activity (Huh7.5.1): > 30 µM

COC(=O)N[C@H](C(=O)N1CCC[C@H]1c1ncc(-c2cccc(OS(=O)(=O)Oc3cccc(-c4cnc([C@@H]5CCCN5C(=O)[C@@H](NC(=O)OC)C(C)(C)C)[nH]4)c3)c2)[nH]1)C(C)(C)C
EC50 [1]: 37.1 nM | Activity (Huh7.5.1): > 30 µM

COC(=O)N[C@H](C(=O)N1CCC[C@H]1C(=O)Nc1ccc(S(=O)(=O)c2ccc(NC(=O)[C@@H]3CCCN3C(=O)[C@@H](NC(=O)OC)C(C)C)cc2)cc1)C(C)C
EC50 [1]: > 100000 nM | Activity (Huh7.5.1): > 30 µM

COC(=O)N[C@H](C(=O)N1CCC[C@H]1c1ncc(-c2ccc(OS(=O)(=O)Oc3ccc(-c4cnc([C@@H]5CCCN5C(=O)[C@@H](NC(=O)OC)C(C)C)[nH]4)cc3)cc2)[nH]1)C(C)C
EC50 [1]: 4.26 nM | Activity (Huh7.5.1): > 30 µM

CCOC(=O)[C@H](CCc1ccccc1)N[C@@H](C)C(=O)N1CCC[C@H]1C(=O)O
remaining at 4 h, 100 µM [16]: 0.032%

COC(=O)N[C@@H](C(=O)N1CCC[C@H]1C(=O)Nc1ccc(C)c(OS(=O)(=O)Oc2cc(NC(=O)[C@@H]3CCCN3C(=O)[C@H](NC(=O)OC)c3ccccc3)ccc2C)c1)c1ccccc1
EC50 [1]: 0.109 nM | Activity (Huh7.5.1): > 30 µM | EC50 [15]: 2.23 nM

COC(=O)N[C@@H](C(=O)N1CCC[C@H]1c1ncc(-c2cccc(OS(=O)(=O)Oc3cccc(-c4cnc([C@@H]5CCCN5C(=O)[C@H](NC(=O)OC)c5ccccc5)[nH]4)c3)c2)[nH]1)c1ccccc1
EC50 [1]: 0.36 nM | Activity (Huh7.5.1): > 30 µM | EC50 [15]: 10 nM

COC(=O)N[C@@H](C(=O)N1CCC[C@H]1C(=O)Nc1ccc(S(=O)(=O)c2ccc(NC(=O)[C@@H]3CCCN3C(=O)[C@H](NC(=O)OC)C(C)C)cc2)cc1)C(C)C
EC50 [1]: > 100000 nM | Activity (Huh7.5.1): > 30 µM

COC(=O)N[C@@H](C(=O)N1CCC[C@H]1C(=O)Nc1ccc(OS(=O)(=O)Oc2ccc(NC(=O)[C@@H]3CCCN3C(=O)[C@H](NC(=O)OC)c3ccccc3)cc2)cc1)c1ccccc1
EC50 [1]: 0.01 nM | Activity (Huh7.5.1): > 30 µM

Nc1ccc(OS(=O)(=O)Oc2ccc(N)cc2)cc1
Activity (Salmonella typhimurium [17]): 1 | Activity (Salmonella typhimurium [18]): 8 | Activity (Salmonella typhimurium [19]): 10 | Activity (Salmonella typhimurium [20]): 1

COC(=O)N[C@@H](C(=O)N1CCC[C@H]1c1ncc(-c2ccc(OS(=O)(=O)Oc3ccc(-c4cnc([C@@H]5CCCN5C(=O)[C@H](NC(=O)OC)C(C)C)[nH]4)cc3)cc2)[nH]1)C(C)C
EC50 [1]: 417 nM | Activity (Huh7.5.1): > 30 µM | EC50 [15]: 427 nM

O=[N+]([O-])c1ccc2c(c1)Cc1ccccc1-2 [2-NITROFLUORENE]
Activity (Salmonella typhimurium [21]): 183

CCN(CC)CCOC(=O)c1ccc(N)cc1 [PROCAINE]
remaining at 4 h, 100 µM [4]: 0.003%

COC(=O)N[C@@H](C(=O)N1CCC[C@H]1C(=O)Nc1cccc(OS(=O)(=O)Oc2cccc(NC(=O)[C@@H]3CCCN3C(=O)[C@H](NC(=O)OC)c3ccccc3)c2)c1)c1ccccc1
Cmax [2]: 0.014 µg/mL | Activity (Salmonella typhimurium [3]): 26 | remaining at 4 h, 100 µM [4]: 86.3% | t1/2 (Rattus norvegicus): 0.51 h | Activity (Salmonella typhimurium [5]): 126 | CI [6]: 0.872 | Activity (Salmonella typhimurium [7]): 29 | bioavailability [8]: 0.54% | half-life [9]: 1.6 h | EC50 [1]: 0.0198 nM | Activity (Huh7.5.1): > 30 µM | CI [10]: 0.949 | Cmax [11]: 1.96 µg/mL | CI [12]: 0.977 | Activity (Salmonella typhimurium [13]): 130 | CI [14]: 0.909 | EC50 [15]: 0.0199 nM | inhibition at 10 µM (hERG (KCNH2)): 2.73% | remaining at 4 h, 100 µM [16]: 76.7%

COC(=O)N[C@@H](C(=O)N1CCC[C@H]1c1ncc(-c2ccc(OS(=O)(=O)Oc3ccc(-c4cnc([C@@H]5CCCN5C(=O)[C@H](NC(=O)OC)c5ccccc5)[nH]4)cc3)cc2)[nH]1)c1ccccc1
EC50 [1]: 0.27 nM | Activity (Huh7.5.1): > 30 µM | EC50 [15]: 0.147 nM

COC(=O)N[C@H](C(=O)N1CCC[C@H]1C(=O)Nc1cccc(OS(=O)(=O)Oc2cccc(NC(=O)[C@@H]3CCCN3C(=O)[C@@H](NC(=O)OC)C(C)(C)C)c2)c1)C(C)(C)C
EC50 [1]: 0.0772 nM | Activity (Huh7.5.1): > 30 µM | EC50 [15]: 0.943 nM

COC(=O)N[C@@H](C(=O)N1CCC[C@H]1C(=O)Nc1ccc(OS(=O)(=O)Oc2ccc(NC(=O)[C@@H]3CCCN3C(=O)[C@H](NC(=O)OC)C(C)C)cc2)cc1)C(C)C
EC50 [1]: 575 nM | Activity (Huh7.5.1): > 30 µM
